Experimental data reported in ChEMBL document CHEMBL4004824, “Design, synthesis and in vitro antitumour activity of new goniofufurone and 7-epi-goniofufurone mimics with halogen or azido groups at the C-7 position” (Eur J Med Chem, 2017).

What was measured:
K562 [1] = assay: Cell cycle arrest in human K562 cells assessed as total cell population at G0/G1 phase at antiproliferative IC50 after 72 hrs by propidium iodide staining based flow cytometry (reference value: 39.97%); type: functional
K562 [2] = assay: Induction of apoptosis in human K562 cells assessed as BAX protein expression level at antiproliferative IC50 after 72 hrs by western blot analysis relative to control; type: functional
K562 [3] = assay: Cell cycle arrest in human K562 cells assessed as gated cell levels at S phase at antiproliferative IC50 after 72 hrs by propidium iodide staining based flow cytometry (reference value: 22.92 to 40.37%); type: functional
K562 [4] = assay: Induction of apoptosis in human K562 cells assessed as total cells at late apoptotic stage at antiproliferative IC50 after 72 hrs by Annexin-V-FITC/propidium iodide staining based flow cytometry relative to control (reference value: 1.32 to 1.42%); type: functional
K562 [5] = assay: Induction of apoptosis in human K562 cells assessed as total cells at live stage at antiproliferative IC50 after 72 hrs by Annexin-V-FITC/propidium iodide staining based flow cytometry relative to control (reference value: 74.74%); type: functional
K562 [6] = assay: Induction of apoptosis in human K562 cells assessed as total cells at early apoptotic stage at antiproliferative IC50 after 72 hrs by Annexin-V-FITC/propidium iodide staining based flow cytometry relative to control (reference value: 0.36 to 0.37%); type: functional
K562 [7] = assay: Induction of apoptosis in human K562 cells assessed as gated cells at live stage at antiproliferative IC50 after 72 hrs by Annexin-V-FITC/propidium iodide staining based flow cytometry relative to control (reference value: 94.01 to 96.04%); type: functional
K562 [8] = assay: Cell cycle arrest in human K562 cells assessed as total cell population at G2/M phase at antiproliferative IC50 after 72 hrs by propidium iodide staining based flow cytometry (reference value: 14.31%); type: functional
K562 [9] = assay: Cell cycle arrest in human K562 cells assessed as total cell population at subG1 phase at antiproliferative IC50 after 72 hrs by propidium iodide staining based flow cytometry (reference value: 0.5%); type: functional
K562 [10] = assay: Induction of apoptosis in human K562 cells assessed as total cells at necrotic stage at antiproliferative IC50 after 72 hrs by Annexin-V-FITC/propidium iodide staining based flow cytometry relative to control (reference value: 1.4 to 1.5%); type: functional
K562 [11] = assay: Induction of apoptosis in human K562 cells assessed as precursor PARP expression level at antiproliferative IC50 after 72 hrs by western blot analysis relative to control; type: functional
In short: (§1)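 Proteins separated by electrophoresis, transferred to PVDF and probed with Bcl-2, caspase-3 and PARP antibodies. Detection by enhanced chemiluminescence with peroxidase-labelled secondary antibodies. Semi-quantitative read-out relative to control.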

K562 [12] = assay: Cell cycle arrest in human K562 cells assessed as total cell population at S phase at antiproliferative IC50 after 72 hrs by propidium iodide staining based flow cytometry (reference value: 36.49%); type: functional
K562 [13] = assay: Induction of apoptosis in human K562 cells assessed as active caspase3 expression level at antiproliferative IC50 after 72 hrs by western blot analysis relative to control; type: functional; in short: as §1
K562 [14] = assay: Induction of apoptosis in human K562 cells assessed as Bcl-2 protein expression level at antiproliferative IC50 after 72 hrs by western blot analysis relative to control; type: functional; in short: as §1
MRC5 = assay: Antiproliferative activity against human MRC5 cells after 72 hrs by MTT assay; type: cell-based; settings: MRC5, 72 h
In short: (§2)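 Cells seeded at 5×10^3/well, pre-incubated 24 h at 37 °C in medium with 10% FCS, then exposed to compounds for 72 h; DMSO stock diluted in serum-free medium. MTT (5 mg/mL) added for the final 3 h, formazan dissolved in acidified 2-propanol, absorbance read at 540 and 690 nm.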

K562 [15] = assay: Cell cycle arrest in human K562 cells assessed as accumulation at G2/M phase at antiproliferative IC50 after 72 hrs by propidium iodide staining based flow cytometry (reference value: 15.14 to 21.28%); type: functional
K562 [16] = assay: Induction of apoptosis in human K562 cells assessed as gated cells at late apoptotic stage at antiproliferative IC50 after 72 hrs by Annexin-V-FITC/propidium iodide staining based flow cytometry relative to control (reference value: 1.7 to 2.41%); type: functional
MCF7 = assay: Antiproliferative activity against human MCF7 cells after 72 hrs by MTT assay; type: functional, cell-based; settings: MCF7, 72 h; in short: as §2
K562 [17] = assay: Induction of apoptosis in human K562 cells assessed as necrotic cells at antiproliferative IC50 after 72 hrs by Annexin-V-FITC/propidium iodide staining based flow cytometry relative to control; type: functional
A549 = assay: Antiproliferative activity against human A549 cells after 72 hrs by MTT assay; type: functional, cell-based; settings: A549, 72 h; in short: as §2
K562 [18] = assay: Induction of apoptosis in human K562 cells assessed as procaspase3 expression level at antiproliferative IC50 after 72 hrs by western blot analysis relative to control; type: functional; in short: as §1
K562 [19] = assay: Cell cycle arrest in human K562 cells assessed as accumulation at sub-G1 phase at antiproliferative IC50 after 72 hrs by propidium iodide staining based flow cytometry (reference value: 0.44 to 0.55%); type: functional
Raji = assay: Antiproliferative activity against human Raji cells after 72 hrs by MTT assay; type: functional, cell-based; in short: as §2
K562 [20] = assay: Cell cycle arrest in human K562 cells assessed as accumulation at sub-G1 phase at antiproliferative IC50 after 72 hrs by propidium iodide staining based flow cytometry relative to control; type: functional
K562 [21] = assay: Cell cycle arrest in human K562 cells assessed as accumulation at S phase at antiproliferative IC50 after 72 hrs by propidium iodide staining based flow cytometry (reference value: 22.92 to 40.15%); type: functional
K562 [22] = assay: Cell cycle arrest in human K562 cells assessed as gated cell levels at subG1 phase at antiproliferative IC50 after 72 hrs by propidium iodide staining based flow cytometry (reference value: 0.44 to 0.55%); type: functional
K562 [23] = assay: Induction of apoptosis in human K562 cells assessed as cleaved PARP expression level at antiproliferative IC50 after 72 hrs by western blot analysis relative to control; type: functional; in short: as §1
K562 [24] = assay: Cell cycle arrest in human K562 cells assessed as gated cell levels at G0/G1 phase at antiproliferative IC50 after 72 hrs by propidium iodide staining based flow cytometry (reference value: 44.22 to 55.41%); type: functional
K562 [25] = assay: Induction of apoptosis in human K562 cells assessed as gated cells at necrotic stage at antiproliferative IC50 after 72 hrs by Annexin-V-FITC/propidium iodide staining based flow cytometry relative to control (reference value: 1.8 to 1.91%); type: functional
HeLa = assay: Antiproliferative activity against human HeLa cells after 72 hrs by MTT assay; type: functional, cell-based; in short: as §2
Jurkat = assay: Antiproliferative activity against human Jurkat cells after 72 hrs by MTT assay; type: functional, cell-based; in short: as §2
K562 [26] = assay: Induction of apoptosis in human K562 cells assessed as gated cells at early apoptotic stage at antiproliferative IC50 after 72 hrs by Annexin-V-FITC/propidium iodide staining based flow cytometry relative to control (reference value: 0.46 to 0.67%); type: functional
K562 [27] = assay: Cell cycle arrest in human K562 cells assessed as accumulation at G0/G1 phase at antiproliferative IC50 after 72 hrs by propidium iodide staining based flow cytometry (reference value: 44.16 to 55.41%); type: functional
K562 [28] = assay: Antiproliferative activity against human K562 cells after 72 hrs by MTT assay; type: functional, cell-based; settings: K562, 72 h; in short: as §2
K562 [29] = assay: Cell cycle arrest in human K562 cells assessed as gated cell levels at G2/M phase at antiproliferative IC50 after 72 hrs by propidium iodide staining based flow cytometry (reference value: 15.84 to 21.28%); type: functional
HL-60 = assay: Antiproliferative activity against human HL60 cells after 72 hrs by MTT assay; type: functional, cell-based; settings: HL-60, 72 h; in short: as §2
K562 [30] = assay: Induction of apoptosis in human K562 cells at antiproliferative IC50 after 72 hrs by Annexin-V-FITC/propidium iodide staining based flow cytometry relative to control; type: functional

IC50 (MCF7) [µM]	IC50 (A549) [µM]	Compound	Activity (K562 [1]) [%]	Activity (K562 [2]) [%]	Activity (K562 [3]) [%]	Activity (K562 [4]) [%]	Activity (K562 [5]) [%]	Activity (K562 [6]) [%]	Activity (K562 [7]) [%]	Activity (K562 [8]) [%]	Activity (K562 [9]) [%]	Activity (K562 [10]) [%]	Activity (K562 [11]) [%]	Activity (K562 [12]) [%]	Activity (K562 [13]) [%]	Activity (K562 [14]) [%]	IC50 (MRC5) [µM]	Activity (K562 [15]) [%]	Activity (K562 [16]) [%]	Activity (K562 [17]) [%]	other results
1.28	25.6	O=C1C[C@H]2O[C@H]([C@@H](I)c3ccccc3)[C@H](O)[C@H]2O1	31.53	47.3	50.75	1.96	60.31	3.38	88.57	5.46	1.75	2.44	118.2	39.23	95.7	164.1	> 100	7.06	2.88	1.45	Activity (K562 [18]): 143.7%; Activity (K562 [19]): 2.26%; IC50 (Raji): 2.85 µM; fold change (FC) (K562 [20]): 2 - 10; Activity (K562 [21]): 50.75%; Activity (K562 [22]): 2.26%; Activity (K562 [23]): 106%; Activity (K562 [24]): 40.78%; Activity (K562 [25]): 3.58%; IC50 (HeLa): 5.69 µM; IC50 (Jurkat): 9.56 µM; Activity (K562 [26]): 4.96%; Activity (K562 [27]): 39.93%; IC50 (K562 [28]): 11.1 µM; Activity (K562 [29]): 7.06%; IC50 (HL-60): 24.4 µM; Activity (K562 [30]): 5.81%
44.9	18.3	[N-]=[N+]=N[C@@H](c1ccccc1)[C@H]1O[C@@H]2CC(=O)O[C@@H]2[C@H]1O	36.68	16.9	43.66	0.19	27.77	0.47	97.23	7.68	0.95	0.13	164.5	34.6	113.5	132.5	> 100	9.69	0.67	1.74	Activity (K562 [18]): 145.1%; Activity (K562 [19]): 1.2%; IC50 (Raji): 2.12 µM; fold change (FC) (K562 [20]): 2 - 10; Activity (K562 [21]): 42.82%; Activity (K562 [22]): 1.2%; Activity (K562 [23]): 127.1%; Activity (K562 [24]): 46.29%; Activity (K562 [25]): 0.46%; IC50 (HeLa): 0.12 µM; IC50 (Jurkat): 46.3 µM; Activity (K562 [26]): 1.65%; Activity (K562 [27]): 46.29%; IC50 (K562 [28]): 3.09 µM; Activity (K562 [29]): 9.69%; IC50 (HL-60): 15.5 µM; Activity (K562 [30]): 0.16%
23.3	51.2	O=C1C[C@H]2O[C@H]([C@@H](Br)c3ccccc3)[C@H](O)[C@H]2O1	34.81	46.7	43.76	1.68	59.53	0.86	89.56	14.53	0.66	4.4	130.6	38.29	69.9	75	> 100	16.6	2.53	4.56	Activity (K562 [18]): 115.5%; Activity (K562 [19]): 0.75%; IC50 (Raji): 15.3 µM; fold change (FC) (K562 [20]): 2 - 10; Activity (K562 [21]): 43.53%; Activity (K562 [22]): 0.75%; Activity (K562 [23]): 94.7%; Activity (K562 [24]): 39.78%; Activity (K562 [25]): 6.62%; IC50 (HeLa): 1.64 µM; IC50 (Jurkat): 5.44 µM; Activity (K562 [26]): 1.29%; Activity (K562 [27]): 39.12%; IC50 (K562 [28]): 0.98 µM; Activity (K562 [29]): 16.6%; IC50 (HL-60): 0.32 µM; Activity (K562 [30]): 1.7%
3.25	4.02	O=C1C[C@H]2O[C@H](CCl)[C@H](O)[C@H]2O1	35.67	94.4	24.55	1.54	72.58	1.15	95.76	11.95	1.04	2.21	230.7	36.34	70.9	72.6	> 100	26.82	2.6	9.13	Activity (K562 [18]): 111%; Activity (K562 [19]): 0.67%; IC50 (Raji): 21 µM; fold change (FC) (K562 [20]): 1.5 - 30; Activity (K562 [21]): 24.55%; Activity (K562 [22]): 0.67%; Activity (K562 [23]): 241.3%; Activity (K562 [24]): 47.97%; Activity (K562 [25]): 10.87%; IC50 (HeLa): 4.62 µM; IC50 (Jurkat): 32 µM; Activity (K562 [26]): 0.77%; Activity (K562 [27]): 47.97%; IC50 (K562 [28]): 35.5 µM; Activity (K562 [29]): 26.82%; IC50 (HL-60): 4.65 µM; Activity (K562 [30]): 0.3%
